Laboratory results published in ChEMBL document CHEMBL1157688, “Novel tumor-targeted RGD peptide-camptothecin conjugates: synthesis and biological evaluation” (Bioorg Med Chem, 2010).

Key:
Integrin alpha-V/beta-3 [1] = target: T1, Integrin alpha-V/beta-3 (Homo sapiens, UniProt P05106+P06756); test: Inhibition of integrin alphaVbeta3 receptor-mediated adhesion of human A498 cells to vitronectin after 1 hr by toluidine blue staining; type: cell-based
Outline: (§1)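 Wells were coated 2 h at room temperature with human vitronectin and blocked 1 h with 1% BSA. Tumor cells in serum-free medium with 1% BSA were plated with compounds at 0.1 to 100 and incubated 1 h. Cells were washed with PBS, fixed 10 min in 4% paraformaldehyde and stained 10 min with 1% toluidine blue.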
Target sequence in this assay (P05106 27-788 limits assumed): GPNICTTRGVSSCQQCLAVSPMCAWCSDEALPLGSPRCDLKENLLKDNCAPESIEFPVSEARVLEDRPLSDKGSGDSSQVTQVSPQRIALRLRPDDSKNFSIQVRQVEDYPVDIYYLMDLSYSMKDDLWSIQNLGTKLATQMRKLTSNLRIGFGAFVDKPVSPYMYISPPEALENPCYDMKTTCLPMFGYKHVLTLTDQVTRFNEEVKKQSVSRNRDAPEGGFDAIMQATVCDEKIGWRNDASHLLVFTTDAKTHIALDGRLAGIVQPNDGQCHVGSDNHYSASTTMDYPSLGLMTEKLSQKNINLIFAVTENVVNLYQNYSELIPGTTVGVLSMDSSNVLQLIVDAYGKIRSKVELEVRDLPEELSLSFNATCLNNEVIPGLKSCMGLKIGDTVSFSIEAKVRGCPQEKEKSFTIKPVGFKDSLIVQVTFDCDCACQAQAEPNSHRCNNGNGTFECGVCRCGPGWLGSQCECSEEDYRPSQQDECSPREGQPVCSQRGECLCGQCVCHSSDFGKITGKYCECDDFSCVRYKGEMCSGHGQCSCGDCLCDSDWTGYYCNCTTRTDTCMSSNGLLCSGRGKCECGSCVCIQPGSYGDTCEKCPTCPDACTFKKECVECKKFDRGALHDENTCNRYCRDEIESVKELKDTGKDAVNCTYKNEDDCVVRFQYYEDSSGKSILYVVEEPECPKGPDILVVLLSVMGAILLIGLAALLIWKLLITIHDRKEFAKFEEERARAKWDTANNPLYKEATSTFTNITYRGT
Target sequence in this assay (P06756 31-889 limits assumed): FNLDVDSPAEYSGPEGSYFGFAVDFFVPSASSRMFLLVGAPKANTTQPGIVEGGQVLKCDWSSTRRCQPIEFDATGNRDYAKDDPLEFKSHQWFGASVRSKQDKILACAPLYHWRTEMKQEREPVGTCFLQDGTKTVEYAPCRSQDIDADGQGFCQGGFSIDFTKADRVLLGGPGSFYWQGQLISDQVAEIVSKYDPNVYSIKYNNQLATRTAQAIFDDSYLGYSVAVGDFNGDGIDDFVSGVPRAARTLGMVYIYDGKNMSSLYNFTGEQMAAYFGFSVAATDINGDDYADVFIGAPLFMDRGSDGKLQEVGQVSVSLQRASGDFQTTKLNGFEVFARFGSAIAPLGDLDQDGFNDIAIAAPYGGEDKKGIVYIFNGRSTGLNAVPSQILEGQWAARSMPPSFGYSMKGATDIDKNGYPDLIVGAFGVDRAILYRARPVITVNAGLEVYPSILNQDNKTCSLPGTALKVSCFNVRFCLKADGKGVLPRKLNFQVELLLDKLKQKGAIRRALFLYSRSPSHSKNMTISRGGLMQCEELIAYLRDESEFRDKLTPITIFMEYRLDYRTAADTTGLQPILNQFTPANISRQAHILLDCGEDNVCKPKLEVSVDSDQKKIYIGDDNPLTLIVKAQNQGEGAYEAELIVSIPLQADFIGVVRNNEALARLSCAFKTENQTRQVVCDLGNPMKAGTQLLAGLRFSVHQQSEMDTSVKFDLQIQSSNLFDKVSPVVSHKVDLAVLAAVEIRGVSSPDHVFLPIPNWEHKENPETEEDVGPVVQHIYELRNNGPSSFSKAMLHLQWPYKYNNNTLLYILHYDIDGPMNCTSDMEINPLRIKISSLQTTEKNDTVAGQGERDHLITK
Target sequence in this assay (P06756 891-1048 limits assumed): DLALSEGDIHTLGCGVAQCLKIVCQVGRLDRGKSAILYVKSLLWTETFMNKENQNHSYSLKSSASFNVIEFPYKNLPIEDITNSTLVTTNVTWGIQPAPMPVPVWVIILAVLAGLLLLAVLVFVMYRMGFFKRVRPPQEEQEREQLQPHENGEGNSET

Integrin alpha-V/beta-5 [2] = target: T2, Integrin alpha-V/beta-5 (Homo sapiens, UniProt P06756+P18084); test: Inhibition of integrin alphaVbeta5 receptor-mediated adhesion of human A498 cells to vitronectin after 1 hr by toluidine blue staining; type: cell-based; outline: as §1
Target sequence in this assay (P06756 31-889 limits assumed): as the sequence (P06756 31-889 limits assumed) above
Target sequence in this assay (P06756 891-1048 limits assumed): as the sequence (P06756 891-1048 limits assumed) above
Target sequence in this assay (P18084 24-799 limits assumed): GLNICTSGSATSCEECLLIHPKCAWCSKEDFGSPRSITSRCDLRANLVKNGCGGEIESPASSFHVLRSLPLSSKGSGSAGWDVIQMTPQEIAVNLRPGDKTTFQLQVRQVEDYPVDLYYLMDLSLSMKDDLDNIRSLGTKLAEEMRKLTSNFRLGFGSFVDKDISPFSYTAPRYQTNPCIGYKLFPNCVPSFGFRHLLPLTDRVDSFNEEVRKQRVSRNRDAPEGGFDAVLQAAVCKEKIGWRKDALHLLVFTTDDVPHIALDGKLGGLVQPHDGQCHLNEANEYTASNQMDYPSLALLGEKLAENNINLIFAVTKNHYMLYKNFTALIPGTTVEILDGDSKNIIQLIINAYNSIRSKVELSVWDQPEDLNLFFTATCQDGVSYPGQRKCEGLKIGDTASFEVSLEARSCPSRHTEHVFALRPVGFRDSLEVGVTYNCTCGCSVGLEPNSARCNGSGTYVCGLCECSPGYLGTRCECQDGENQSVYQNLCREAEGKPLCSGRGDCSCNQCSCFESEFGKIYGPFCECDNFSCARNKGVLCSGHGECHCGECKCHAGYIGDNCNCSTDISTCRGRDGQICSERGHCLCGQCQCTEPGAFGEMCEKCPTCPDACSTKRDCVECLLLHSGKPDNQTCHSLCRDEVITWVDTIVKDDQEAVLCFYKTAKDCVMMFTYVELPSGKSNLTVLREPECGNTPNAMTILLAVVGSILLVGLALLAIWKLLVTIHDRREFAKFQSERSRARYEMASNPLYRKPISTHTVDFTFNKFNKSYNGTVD

PC-3 = test: Cytotoxicity against human PC3 cells after 72 hrs by sulforhodamine B assay; type: functional, cell-based; conditions: PC-3, 72 h
Outline: (§2)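 Tumor cells were seeded in 96-well plates and exposed the next day to a range of drug concentrations for 72 h. Surviving cells were quantified by sulforhodamine B staining, and IC50 ± SD was derived by curve fitting.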

A2780 [3] = test: Cytotoxicity against human A2780 cells after 72 hrs by sulforhodamine B assay; type: functional, cell-based; conditions: A2780, 72 h; outline: as §2
Integrin alpha-V/beta-5 [4] = target: T2, Integrin alpha-V/beta-5; test: Inhibition of integrin alphaVbeta5 receptor-mediated adhesion of human A2780 cells to vitronectin after 1 hr by toluidine blue staining; type: cell-based; outline: as §1
Target sequence in this assay (P06756 31-889 limits assumed): as the sequence (P06756 31-889 limits assumed) above
Target sequence in this assay (P06756 891-1048 limits assumed): as the sequence (P06756 891-1048 limits assumed) above
Target sequence in this assay (P18084 24-799 limits assumed): as the sequence (P18084 24-799 limits assumed) above

Integrin alpha-V/beta-5 [5] = target: T2, Integrin alpha-V/beta-5; test: Binding affinity to integrin alphaVbeta5 receptor in human A498 cells; type: cell-based
Integrin alpha-V/beta-3 [6] = target: T1, Integrin alpha-V/beta-3; test: Binding affinity to integrin alphaVbeta3 receptor in human A498 cells; type: cell-based
Integrin alpha-V/beta-5 [7] = target: T2, Integrin alpha-V/beta-5; test: Binding affinity to integrin alphaVbeta5 receptor in human A2780 cells; type: cell-based
A498 [8] = test: Cytotoxicity against human A498 cells after 72 hrs by sulforhodamine B assay; type: functional, cell-based; conditions: A498, 72 h; outline: as §2
Integrin alpha-V/beta-5 [9] = target: T2, Integrin alpha-V/beta-5; test: Displacement of [125I]echistatin from integrin alphaVbeta5 receptor after 3 hrs by gamma counting; type: protein-complex assay
Target sequence in this assay (P06756 31-889 limits assumed): as the sequence (P06756 31-889 limits assumed) above
Target sequence in this assay (P06756 891-1048 limits assumed): as the sequence (P06756 891-1048 limits assumed) above
Target sequence in this assay (P18084 24-799 limits assumed): as the sequence (P18084 24-799 limits assumed) above

Integrin alpha-V/beta-3 [10] = target: T1, Integrin alpha-V/beta-3; test: Displacement of [125I]echistatin from integrin alphaVbeta3 receptor after 3 hrs by gamma counting; type: protein-complex assay
Target sequence in this assay (P05106 27-788 limits assumed): as the sequence (P05106 27-788 limits assumed) above
Target sequence in this assay (P06756 31-889 limits assumed): as the sequence (P06756 31-889 limits assumed) above
Target sequence in this assay (P06756 891-1048 limits assumed): as the sequence (P06756 891-1048 limits assumed) above

Integrin alpha-V [11] = target: T3, Integrin alpha-V (Homo sapiens, UniProt P06756); test: Binding affinity to integrin alphaV receptor in human PC3 cells; type: cell-based; conditions: PC-3
T3 sequence (P06756 31-889 limits assumed): as the sequence (P06756 31-889 limits assumed) above
T3 sequence (P06756 891-1048 limits assumed): as the sequence (P06756 891-1048 limits assumed) above
Outline: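 Tumor cells in serum-free medium with 1% BSA were plated for 1 h on wells precoated with 5 µg/ml human vitronectin and blocked with 1% BSA. Compounds were tested at 0.1–100 µM. Adherent cells were fixed with 4% paraformaldehyde, stained with 1% toluidine blue, solubilized in 1% SDS and read by absorbance. IC50 ± SD from curve fitting.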

Mus musculus [12] = test: AUC (0 to infinity) in nude mouse xenografted with human A2780 cells at 48 mg/kg, sc QD for 5 days; type: ADME, organism-based; set-up: time infinity, dose 48 mg/kg, route subcutaneous; conditions: in vivo, 120 h
A498 [13] = test: Cellular uptake in human A498 cells at IC50 after 48 hrs by HPLC-FL analysis; type: ADME, cell-based; conditions: a498, 48 h
Outline: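 A-498 cells (6.2×10^5 per dish) were treated 24 h after seeding and sampled at 5, 24, 48 and 72 h. Cells were PBS-washed, scraped and pelleted, then lysed by five freeze-thaw cycles. Lysates were extracted with methanol/acetonitrile (1:1) and analyzed by isocratic HPLC with fluorescence detection. Lysate protein was measured by Bradford assay.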

Mus musculus [14] = test: AUC (0 to infinity) in nude mouse xenografted with human A2780 cells at 48 mg/kg, ip administered as single dose every fourth day for four times; type: ADME, organism-based; set-up: time infinity, dose 48 mg/kg, route intraperitoneal; conditions: in vivo
A2780 [15] = test: Antitumor activity against human A2780 cells xenografted in nude mouse assessed as tumor volume inhibition at 48 mg/kg, sc QD for 5 days measured after 17 days of tumor implantation relative to control; type: functional; conditions: route subcutaneous
Outline: (§3)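 Nude mice bearing A2780 human ovarian carcinoma xenografts were dosed from day 2 after tumor injection, either ip every fourth day ×4 or sc daily ×5, at 10 mL/kg. Tumor volume was calculated from the shortest and longest diameters on day 16 or 17. TVI% is relative to vehicle-treated controls (mean ± SE, Mann–Whitney). Body weight was monitored for toxicity.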

Mus musculus [16] = test: Metabolic stability in nude mouse xenografted with human A2780 cells assessed as release of free namitecan in blood at 48 mg/kg, ip administered as single dose every fourth day for four times; type: ADME, organism-based; set-up: dose 48 mg/kg, route intraperitoneal; conditions: in vivo
Mus musculus [17] = test: Metabolic stability in nude mouse xenografted with human A2780 cells assessed as release of free namitecan in blood at 48 mg/kg, sc QD for 5 days; type: ADME, organism-based; set-up: dose 48 mg/kg, route subcutaneous; conditions: in vivo, 120 h
A2780 [18] = test: Antitumor activity against human A2780 cells xenografted in nude mouse assessed as tumor volume inhibition at 48 mg/kg, ip administered as single dose every fourth day for four times measured after 16 days of tumor implantation relative to control; type: functional; conditions: 384 h, route intraperitoneal; outline: as §3
[19] = Chemical stability assessed as half life at 100 uM at pH 7.4 by HPLC analysis; type: physicochemical; conditions: buffer
Outline: (§4)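 Compounds were dissolved in DMSO and diluted to 100 (final, 1% DMSO) in phosphate buffer for pH 7.4 or acetate buffer for pH 5.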

[20] = Chemical stability assessed as half life at 100 uM at pH 5 by HPLC analysis; type: physicochemical; conditions: buffer; outline: as §4
A498 [21] = test: Cellular uptake in human A498 cells at 0.064 uM after 5 hrs by HPLC-FL analysis; type: ADME, cell-based; conditions: a498, 5 h
Outline: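 A-498 cells (6.2 × 10⁵) were seeded in dishes and dosed 24 h later, then sampled at 5, 24, 48 and 72 h. Cells were PBS-washed, scraped, pelleted, lysed by five freeze–thaw cycles, and extracted with methanol/acetonitrile (1:1). Culture medium was extracted the same way. Analysis was by isocratic HPLC-FL (30% CH₃CN / 70% 0.1 M AcOH with 0.1% TEA, pH about 3.5), and lysate protein was measured by Bradford assay.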

Integrin alpha-V [22] = target: T3, Integrin alpha-V; test: Inhibition of integrin alphaV receptor-mediated adhesion of human PC3 cells to vitronectin after 1 hr by toluidine blue staining; type: cell-based; conditions: pc-3; outline: as §1
A2780 [23] = test: Antitumor activity against human A2780 cells xenografted in nude mouse assessed as tumor volume inhibition at 16.3 mg/kg, sc QD for 5 days; type: functional, organism-based; set-up: dose 16.3 mg/kg; outline: as §3
A2780 [24] = test: Antitumor activity against human A2780 cells xenografted in nude mouse assessed as tumor volume inhibition at 0.42 mg/kg, sc QD for 5 days measured after 17 days of tumor implantation relative to control; type: functional; conditions: route subcutaneous; outline: as §3
Mus musculus [25] = test: AUC (0 to infinity) in nude mouse xenografted with human A2780 cells at 0.42 mg/kg, sc QD for 5 days; type: ADME, organism-based; set-up: time infinity, dose 0.42 mg/kg, route subcutaneous; conditions: in vivo, 120 h

Compound	IC50 (Integrin alpha-V/beta-3 [1]) [µM]	IC50 (Integrin alpha-V/beta-5 [2]) [µM]	IC50 (PC-3) [µM]	IC50 (A2780 [3]) [µM]	IC50 (Integrin alpha-V/beta-5 [4]) [µM]	IC50 (A498 [8]) [µM]	IC50 (Integrin alpha-V/beta-5 [9]) [µM]	IC50 (Integrin alpha-V/beta-3 [10]; read-out: IC50) [µM]	further results
N=C(N)NCCC[C@@H]1NC(=O)[C@H](c2ccc(CNC(=O)CCC(=O)O)cc2)NC(=O)[C@@H](Cc2ccccc2)NC(=O)[C@H](CC(=O)O)NC(=O)CNC1=O	34	34	> 1000	> 1000	9.5	> 1000	0.0051	0.0376	Activity (Integrin alpha-V/beta-5 [5]): Dose-dependent effect; Activity (Integrin alpha-V/beta-3 [6]): Dose-dependent effect; Activity (Integrin alpha-V/beta-5 [7]): Dose-dependent effect; Activity (Integrin alpha-V [11]): Dose-dependent effect
CC[C@@]1(O)C(=O)OCc2c1cc1n(c2=O)Cc2c-1nc1ccccc1c2/C=N/OCCNC(=O)CCC(=O)NCc1ccc(C[C@@H]2NC(=O)[C@@H](Cc3ccccc3)NC(=O)[C@H](CC(=O)O)NC(=O)CNC(=O)[C@H](CCCNC(=N)N)NC2=O)cc1	5.4	5.4	4.7	0.16	–	4.3	0.00839	0.00727	–
CC[C@@]1(O)C(=O)OCc2c1cc1n(c2=O)Cc2c-1nc1ccccc1c2/C=N\OCCNC(=O)CCC[C@@H]1NC(=O)[C@@H](Cc2ccccc2)NC(=O)[C@H](CC(=O)O)NC(=O)CNC(=O)[C@H](CCCNC(=N)N)NC1=O	3.7	3.7	15	0.4	3.1	3.2	–	–	AUC (Mus musculus [12]): 82 µg/h/mL; Drug uptake (A498 [13]): Active; AUC (Mus musculus [14]): 82 µg/h/mL
CC[C@@]1(O)C(=O)OCc2c1cc1n(c2=O)Cc2c-1nc1ccccc1c2/C=N/OCCNC(=O)COCCOCCOCC(=O)NCc1ccc(C[C@@H]2NC(=O)[C@@H](Cc3ccccc3)NC(=O)[C@H](CC(=O)O)NC(=O)CNC(=O)[C@H](CCCN=C(N)N)NC2=O)cc1	3.1	3.1	27	0.18	1.8	0.74	0.0065	0.0125	inhibition in vivo at 48 mg/kg (A2780 [15]): 37%; Activity (Mus musculus [16]): 2.5%; Drug uptake (A498 [13]): Active; Activity (Mus musculus [17]): 2.5%; inhibition in vivo at 48 mg/kg (A2780 [18]): 43%
N=C(N)NCCC[C@@H]1NC(=O)[C@H](CCCC(=O)O)NC(=O)[C@@H](Cc2ccccc2)NC(=O)[C@H](CC(=O)O)NC(=O)CNC1=O	–	–	> 1000	> 1000	–	> 1000	–	–	Activity (Integrin alpha-V/beta-5 [5]): Dose-dependent effect; Activity (Integrin alpha-V/beta-3 [6]): Dose-dependent effect; Activity (Integrin alpha-V/beta-5 [7]): Dose-dependent effect; Activity (Integrin alpha-V [11]): Dose-dependent effect
CC[C@@]1(O)C(=O)OCc2c1cc1n(c2=O)Cc2c-1nc1ccccc1c2C=O	–	–	0.13	0.003	–	–	–	–	–
CC[C@@]1(O)C(=O)OCc2c1cc1n(c2=O)Cc2c-1nc1ccccc1c2CC/C=N/NC(=O)COCCOCCOCC(=O)NCc1ccc(C[C@@H]2NC(=O)[C@@H](Cc3ccccc3)NC(=O)[C@H](CC(=O)O)NC(=O)CNC(=O)[C@H](CCCNC(=N)N)NC2=O)cc1	–	–	0.42	0.017	12.9	–	0.0229	0.00601	half-life at 100 µM [19]: 5.8 h; half-life at 100 µM [20]: < 0.0333 h
CC[C@@]1(O)C(=O)OCc2c1cc1n(c2=O)Cc2c-1nc1ccccc1c2/C=N/NC(=O)COCCOCCOCC(=O)NCc1ccc(C[C@@H]2NC(=O)[C@@H](Cc3ccccc3)NC(=O)[C@H](CC(=O)O)NC(=O)CNC(=O)[C@H](CCCNC(=N)N)NC2=O)cc1	–	–	0.22	0.09	6.7	–	0.0599	0.0117	half-life at 100 µM [19]: 6 h; half-life at 100 µM [20]: 25 h
N=C(N)NCCC[C@@H]1NC(=O)[C@H](c2ccc(CNC(=O)COCCOCCOCC(=O)NN)cc2)NC(=O)[C@@H](Cc2ccccc2)NC(=O)[C@H](CC(=O)O)NC(=O)CNC1=O	–	–	> 1000	> 1000	11.8	–	0.00065	0.0038	–
N=C(N)NCCC[C@@H]1NC(=O)[C@H](c2ccc(CNC(=O)COCCOCCOCC(=O)O)cc2)NC(=O)[C@@H](Cc2ccccc2)NC(=O)[C@H](CC(=O)O)NC(=O)CNC1=O	10.7	10.7	> 1000	> 1000	12.3	> 1000	0.00035	0.004	Activity (Integrin alpha-V/beta-5 [5]): Dose-dependent effect; Activity (Integrin alpha-V/beta-3 [6]): Dose-dependent effect; Activity (Integrin alpha-V/beta-5 [7]): Dose-dependent effect; Activity (Integrin alpha-V [11]): Dose-dependent effect
CC[C@@]1(O)C(=O)OCc2c1cc1n(c2=O)Cc2c-1nc1ccccc1c2CCC=O	–	–	0.12	0.015	–	–	–	–	–
CC[C@@]1(O)C(=O)OCc2c1cc1n(c2=O)Cc2c-1nc1ccccc1c2/C=N\OCCN	–	–	0.36	0.0049	–	0.064	–	–	Drug uptake (A498 [21]): Active; IC50 (Integrin alpha-V [22]): Not Active; inhibition (A2780 [23]): Toxic; inhibition in vivo at 0.42 mg/kg (A2780 [24]): 43%; AUC (Mus musculus [25]): 2 µg/h/mL; IC50 (Integrin alpha-V/beta-3 [10]): Not Active
